Among the data in ChEMBL document CHEMBL1125414, “A novel class of calcium-entry blockers: the 1[[4-(aminoalkoxy)phenyl]sulfonyl]indolizines” (J Med Chem, 1992) are IC50 values, retold here.

pIC50: −log10 of the molar value.

The species entered for one experiment is Rattus norvegicus. Kind of experiment: Molar concentration required to block [Ca2+] induced contraction of K+ depolarized rat aorta by 50%. It is filed as functional. In short, it runs like this: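 Spiral strips of thoracic aorta from male Wistar rats in modified Krebs solution, 95% O2/5% CO2, 37 °C, depolarized preparation. pD2 taken as negative log molar antagonist concentration reducing maximal contraction by 50%.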

A short description of experiment [1]: Displacement of [3H]nitrendipine binding to L-type calcium channel of Guinea pig cerebral cortex membranes. It is filed as tissue-based, Cavia porcellus.

`CCCCCCCCN(CCCCCCCC)CCCOc1ccc(S(=O)(=O)c2c(C(C)C)cn3ccccc23)cc1`: the pIC50 (commonly the IC50 on a negative log10 scale, so that one unit is a factor of ten) in the experiment listed under Rattus norvegicus was 4.52; in experiment [1], 8.19. As for `COc1ccc(NCCCOc2ccc(S(=O)(=O)c3c(C(C)C)cn4ccccc34)cc2)cc1OC`, the pIC50 in the experiment filed under Rattus norvegicus is 6.40; in experiment [1], 6.42.

Turning to `COc1ccc(CCN(C)CCCOc2ccc(S(=O)(=O)c3c(C4CC4)cn4ccccc34)cc2)cc1OC`, the negative-log IC50 (pIC50) in the experiment filed under Rattus norvegicus is 8.41; in experiment [1] it was 9.13. The matching figures for `COc1cc(CCN(C)CCCOc2ccc(S(=O)(=O)c3c(C(C)C)cn4ccccc34)cc2)cc(OC)c1OC`: 8.65 and 9.22. Take `CCc1cn2ccccc2c1S(=O)(=O)c1ccc(OCCCN2CCCCC2)cc1`: the pIC50 was 6.45 in the experiment listed under Rattus norvegicus and 6.56 in experiment [1]. Compound `CCN(CC)CCCOc1ccc(S(=O)(=O)c2c(C)cn3ccccc23)cc1` showed a pIC50 in the experiment listed under Rattus norvegicus of 5.47. With `COc1ccc(CN(C)CCCOc2ccc(S(=O)(=O)c3c(C(C)C)cn4ccccc34)cc2)cc1OC`, the figures for the pIC50 (in the experiment listed under Rattus norvegicus; in experiment [1]) were 8.50 and 9.21, respectively. `CCc1cn2ccccc2c1S(=O)(=O)c1ccc(OCCCN(C)CCc2ccc(OC)c(OC)c2)cc1` gave a pIC50 in the experiment filed under Rattus norvegicus of 7.87.

On to `COc1ccc(CCNCCCOc2ccc(S(=O)(=O)c3c(C(C)C)cn4ccccc34)cc2)cc1OC`, for which the pIC50 in the experiment filed under Rattus norvegicus was 8.30; in experiment [1], 8.74. `CC(C)c1cn2ccccc2c1S(=O)(=O)c1ccc(OCCCNC(C)(C)C)cc1`: the results for the negative logarithm of the IC50 (pIC50) (in the experiment filed under Rattus norvegicus; in experiment [1]) were 7.38 and 7.76, respectively. As to `CCCCN(CCCC)CCCOc1ccc(S(=O)(=O)c2c(C(C)C)cn3ccccc23)cc1`, the pIC50 was 7.67 in the experiment filed under Rattus norvegicus and 8.68 in experiment [1].

Take `CCCCN(CCCC)CCOc1ccc(S(=O)(=O)c2c(CC)cn3ccccc23)cc1`: the pIC50 in the experiment filed under Rattus norvegicus is 7.14; in experiment [1], 7.48. The matching figures for `COc1ccc(CNCCCOc2ccc(S(=O)(=O)c3c(C(C)C)cn4ccccc34)cc2)cc1OC`: 7.89 and 8.92. As for `COc1ccc(CN(C)CCCCOc2ccc(S(=O)(=O)c3c(C(C)C)cn4ccccc34)cc2)cc1OC`, the pIC50 in the experiment listed under Rattus norvegicus is 7.84; in experiment [1], 8.35. On the same counts, the results for `CC(C)c1cn2ccccc2c1S(=O)(=O)c1ccc(OCCCN2CCN(c3ccccc3)CC2)cc1` are 6.69 and 7.85.

`CCCN(CCC)CCCOc1ccc(S(=O)(=O)c2c(C(C)C)cn3ccccc23)cc1` gave a pIC50 in the experiment listed under Rattus norvegicus of 6.99. In the case of `CCCCN(CCCC)CCCOc1ccc(S(=O)(=O)c2c(C3CC3)cn3ccccc23)cc1`, the pIC50 in the experiment filed under Rattus norvegicus was 7.96; in experiment [1], 8.60. On the same counts, the results for `CCc1cn2ccccc2c1S(=O)(=O)c1ccc(OCCCNCCc2ccc(OC)c(OC)c2)cc1` are 7.96 and 8.34. On the same counts, the results for `CCCCN(CCCC)CCCOc1ccc(S(=O)(=O)c2c(-c3ccccc3)cn3ccccc23)cc1` are 5.79 and 6.81. The matching figures for `CC(C)c1cn2ccccc2c1S(=O)(=O)c1ccc(OCCCN2CCC(c3ccccc3)CC2)cc1`: 7.09 and 8.18. Take `CCN(CC)CCCOc1ccc(S(=O)(=O)c2c(C(C)C)cn3ccccc23)cc1`: the results for the pIC50 (in the experiment filed under Rattus norvegicus; in experiment [1]) were 6.64 and 7.29, respectively. On the same counts, the results for `COc1ccc(CCN(C)CCCCOc2ccc(S(=O)(=O)c3c(C(C)C)cn4ccccc34)cc2)cc1OC` are 7.67 and 8.64.

For `COc1cccc(CCN(C)CCCOc2ccc(S(=O)(=O)c3c(C(C)C)cn4ccccc34)cc2)c1`, the values for the pIC50 (in the experiment filed under Rattus norvegicus; in experiment [1]) were 8.10 and 8.59, respectively.

In the case of `CCCCN(CCCC)CCCOc1ccc(S(=O)(=O)c2c(C3CCCCC3)cn3ccccc23)cc1`, the values for the pIC50 (in the experiment listed under Rattus norvegicus; in experiment [1]) were 5.39 and 6.95, respectively. The matching figures for `COc1cc(CCNCCCOc2ccc(S(=O)(=O)c3c(C(C)C)cn4ccccc34)cc2)cc(OC)c1`: 8.63 and 9.28.

In the case of `COc1cc(CCN(C)CCCOc2ccc(S(=O)(=O)c3c(C(C)C)cn4ccccc34)cc2)cc(OC)c1`, the negative-log IC50 (pIC50) in the experiment listed under Rattus norvegicus was 8.67; in experiment [1] it was 9.72.

For the compound `CCCCCN(CCCCC)CCCOc1ccc(S(=O)(=O)c2c(CC)cn3ccccc23)cc1`, the figures for the negative logarithm of the IC50 (pIC50) (in the experiment filed under Rattus norvegicus; in experiment [1]) were 7.20 and 8.20, respectively.

For the compound `CCCCN(CCCC)CCCOc1ccc(S(=O)(=O)c2c(CCC)cn3ccccc23)cc1`, the pIC50 in the experiment filed under Rattus norvegicus was 7.27; in experiment [1] it was 7.85. Take `CCCCN(CCCC)CCCCOc1ccc(S(=O)(=O)c2c(C(C)C)cn3ccccc23)cc1`: the pIC50 in the experiment listed under Rattus norvegicus was 7.69; in experiment [1] it was 8.89. On the same counts, the results for `CCCCc1cn2ccccc2c1S(=O)(=O)c1ccc(OCCCN(CCC)CCC)cc1` are 6.24 and 6.89. For the compound `COc1ccc(CCN(C)CCCOc2ccc(S(=O)(=O)c3c(C(C)C)cn4ccccc34)cc2)cc1OC` [FANTOFARONE], the pIC50 in the experiment filed under Rattus norvegicus was 8.25; in experiment [1], 9.21.

Regarding `COc1ccc(CN(C)CCCOc2ccc(S(=O)(=O)c3c(C4CC4)cn4ccccc34)cc2)cc1OC`, the pIC50 in the experiment filed under Rattus norvegicus was 8.33; in experiment [1] it was 8.72. The matching figures for `CC(C)c1cn2ccccc2c1S(=O)(=O)c1ccc(OCCCNCc2ccccc2)cc1`: 7.64 and 8.35. Turning to `CC(C)c1cn2ccccc2c1S(=O)(=O)c1ccc(OCCCNCCc2ccccc2)cc1`, the pIC50 is 7.09 in the experiment listed under Rattus norvegicus and 8.40 in experiment [1]. The matching figures for `COC(=O)C1=C(C)NC(C)=C(C(=O)OC)C1c1ccccc1[N+](=O)[O-]` [NIFEDIPINE]: 8.94 and 8.60. The matching figures for `CC(C)c1cn2ccccc2c1S(=O)(=O)c1ccc(OCCCN(C)C)cc1`: 6.41 and 6.70. For the compound `CCCCN(CCCC)CCCOc1ccc(S(=O)(=O)c2c(CC)cn3ccccc23)cc1`, the values for the pIC50 (in the experiment filed under Rattus norvegicus; in experiment [1]) were 7.50 and 7.85, respectively.

Regarding `CCCCN(CCCC)CCCOc1ccc(S(=O)(=O)c2c(C)cn3ccccc23)cc1`, the figures for the pIC50 (in the experiment listed under Rattus norvegicus; in experiment [1]) were 6.79 and 7.16, respectively. On the same counts, the results for `COc1ccc(CCN(C)CCCOc2ccc(S(=O)(=O)c3c(C(C)C)cn4ccccc34)cc2)cc1` are 7.65 and 8.06. With `COc1ccc(CCN(C)CCCC(C#N)(c2ccc(OC)c(OC)c2)C(C)C)cc1OC` (stereo unspecified), the pIC50 in the experiment filed under Rattus norvegicus was 7.33; in experiment [1] it was 7.42. As for `CCCCN(CCCOc1ccc(S(=O)(=O)c2c(C(C)C)cn3ccccc23)cc1)CCc1ccc(OC)c(OC)c1`, the pIC50 in the experiment filed under Rattus norvegicus was 7.73; in experiment [1], 9.08. Take `COc1ccc([C@@H]2Sc3ccccc3N(CCN(C)C)C(=O)[C@@H]2OC(C)=O)cc1` [DILTIAZEM]: the figures for the pIC50 (in the experiment listed under Rattus norvegicus; in experiment [1]) were 6.52 and 7.23, respectively. On the same counts, the results for `CCCN(CCC)CCCOc1ccc(S(=O)(=O)c2c(CC)cn3ccccc23)cc1` are 6.82 and 6.74.

In the case of `CCCCc1cn2ccccc2c1S(=O)(=O)c1ccc(OCCCN(CCCC)CCCC)cc1`, the pIC50 in the experiment filed under Rattus norvegicus was 6.55; in experiment [1] it was 7.66. On to `CC(C)(C)NCCCOc1ccc(S(=O)(=O)c2c(C(C)(C)C)cn3ccccc23)cc1`, for which the results for the negative logarithm of the IC50 (pIC50) (in the experiment filed under Rattus norvegicus; in experiment [1]) were 6.35 and 7.05, respectively. The matching figures for `CCCCN(CCCC)CCCOc1ccc(S(=O)(=O)c2c(C(C)(C)C)cn3ccccc23)cc1`: 7.28 and 8.02. Take `CCCCN(CCCC)CCCCCOc1ccc(S(=O)(=O)c2c(CC)cn3ccccc23)cc1`: the negative logarithm of the IC50 (pIC50) is 7.01 in the experiment filed under Rattus norvegicus and 7.70 in experiment [1]. On the same counts, the results for `CCCCN(CCCC)CCCCOc1ccc(S(=O)(=O)c2c(CC)cn3ccccc23)cc1` are 7.48 and 8.34. Turning to `CCc1cn2ccccc2c1S(=O)(=O)c1ccc(OCCCNC(C)(C)C)cc1`, the pIC50 is 6.38 in the experiment listed under Rattus norvegicus and 6.89 in experiment [1].

Consider `CCCN(CCC)CCCOc1ccc(S(=O)(=O)c2c(C)cn3ccccc23)cc1`, for which the pIC50 in the experiment filed under Rattus norvegicus is 6.02; in experiment [1], 6.19. Take `CC(C)(C)NCCCOc1ccc(S(=O)(=O)c2c(C3CC3)cn3ccccc23)cc1`: the pIC50 is 7.18 in the experiment listed under Rattus norvegicus and 7.37 in experiment [1]. The matching figures for `CCCCCN(CCCCC)CCCOc1ccc(S(=O)(=O)c2c(C(C)C)cn3ccccc23)cc1`: 7.05 and 9.05.
